These results are taken from ChEMBL document CHEMBL1138573, “Synthesis and molluscicidal activity of some new thiophene, thiadiazole and pyrazole derivatives” (2009).

What all share (type): functional
In experiment [1] the test system is Biomphalaria alexandrina. The experiment is described as follows: Molluscicidal activity against Biomphalaria alexandrina assessed as number of dead snail per 10 snails at 4 ppm after 24 hrs. The method, boiled down:
(§1)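 Field-collected B. alexandrina snails held 45 days in the lab, fed daily on lettuce, and checked free of parasitic infection. Compound mixed with a few drops of Tween 20, then suspended in untreated raw River Nile water at seven concentrations of 4–16 ppm, in aerated glass jars. Ten snails of similar size (ca. 7 mm) per jar, kept 24 h at ambient temperature. Run three times and the mean number killed taken. LC50 and LC90 were derived from this mortality. Control was water with Tween 20. Follows WHO guidelines.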

Experiment [2] has as its system Biomphalaria alexandrina. Kind of experiment: Molluscicidal activity against Biomphalaria alexandrina assessed as number of dead snail per 10 snails at 6 ppm after 24 hrs. The method, boiled down: as §1
Experiment [3] concerns Biomphalaria alexandrina. Kind of experiment: Molluscicidal activity against Biomphalaria alexandrina assessed as number of dead snail per 10 snails at 8 ppm after 24 hrs. The gist of the method:
as §1

For experiment [4], the system named is Biomphalaria alexandrina. Kind of experiment: Molluscicidal activity against Biomphalaria alexandrina assessed as number of dead snail per 10 snails at 10 ppm after 24 hrs. The gist of the method:
as §1

Experiment [5] concerns Biomphalaria alexandrina. The experiment is described as follows: Molluscicidal activity against Biomphalaria alexandrina assessed as number of dead snail per 10 snails at 12 ppm after 24 hrs. The method, boiled down: as §1
In experiment [6] the test system is Biomphalaria alexandrina. The experiment is described as follows: Molluscicidal activity against Biomphalaria alexandrina assessed as number of dead snail per 10 snails at 14 ppm after 24 hrs. The method, boiled down: as §1
For experiment [7], the system named is Biomphalaria alexandrina. The experiment is described as follows: Molluscicidal activity against Biomphalaria alexandrina assessed as number of dead snail per 10 snails at 16 ppm after 24 hrs. The gist of the method: as §1
Experiment [8] relates to Biomphalaria alexandrina. Kind of experiment: Molluscicidal activity against Biomphalaria alexandrina after 24 hrs. The note with it: for LC50: Biomphalaria alexandrina, 24 h. The method, boiled down:
as §1

Values after ≈ are worked out from the molar mass of the structure shown.

One may read the LC50 as the concentration that kills 50% of the test population. Turning to `CC(=O)/C(C(=O)c1ccccc1)=C1/SC(C(=O)c2ccccc2)=NN1c1ccc(C)cc1`, the Activity is given as 2 in the experiment with Biomphalaria alexandrina [1]; 3 with Biomphalaria alexandrina [2]; 5 with Biomphalaria alexandrina [3]; 8 with Biomphalaria alexandrina [4]; 10 in the experiment on Biomphalaria alexandrina [5]; 10 in the experiment on Biomphalaria alexandrina [6]. Further, the Activity in the experiment with Biomphalaria alexandrina [7] was 10. The compound further gave an LC90 with Biomphalaria alexandrina [8] of 9 ppm. Also, the LC50 in the experiment with Biomphalaria alexandrina [8] stood at 5.5 µg/mL (≈ 12.5 µM).

Turning to `COc1ccc(N2N=C(C(=O)c3ccccc3)S/C2=C(/C(C)=O)C(=O)c2ccccc2)cc1`, the Activity with Biomphalaria alexandrina [1] was found to be 1; in the experiment with Biomphalaria alexandrina [2], 3; in the experiment with Biomphalaria alexandrina [3] it was 4; in the experiment with Biomphalaria alexandrina [4], 7; in the experiment with Biomphalaria alexandrina [5], 10; in the experiment on Biomphalaria alexandrina [6], 10. In addition, the Activity with Biomphalaria alexandrina [7] came to 10. For the same compound, the LC90 with Biomphalaria alexandrina [8] is recorded as 11 ppm. This compound showed an LC50 in the experiment with Biomphalaria alexandrina [8] of 6 µg/mL (≈ 13.1 µM).

On to `Cc1n[nH]c(Nc2ccccc2)c1C(=O)c1ccccc1`, for which the Activity in the experiment on Biomphalaria alexandrina [1] turned out to be 1; in the experiment with Biomphalaria alexandrina [2] it was 3; with Biomphalaria alexandrina [3], 4; in the experiment on Biomphalaria alexandrina [4], 8; in the experiment on Biomphalaria alexandrina [5], 9; with Biomphalaria alexandrina [6], 10. In the experiment with Biomphalaria alexandrina [7], the Activity was 10. This compound also yielded an LC90 in the experiment with Biomphalaria alexandrina [8] of 18 ppm. In the experiment with Biomphalaria alexandrina [8], this compound returned an LC50 of 13 µg/mL (≈ 46.9 µM).

For `O=C(Nc1cc(Cl)c([N+](=O)[O-])cc1Cl)c1ccccc1O`, the LC100 in the experiment with Biomphalaria alexandrina [8] stood at 1 ppm.

For `CCOC(=O)c1sc(Nc2ccccc2)c(C(=O)c2ccccc2)c1C`, the Activity in the experiment on Biomphalaria alexandrina [1] is listed as 0; in the experiment on Biomphalaria alexandrina [2], 1; in the experiment on Biomphalaria alexandrina [3], 1; with Biomphalaria alexandrina [4], 2; with Biomphalaria alexandrina [5], 2; in the experiment with Biomphalaria alexandrina [6], 4. The Activity in the experiment on Biomphalaria alexandrina [7] is given as 10. The same compound came in with an LC90 with Biomphalaria alexandrina [8] of 20 ppm. For the same compound, the 50% lethal concentration (LC50) in the experiment on Biomphalaria alexandrina [8] came out at 18 µg/mL (≈ 49.3 µM).

As to `CC(=O)/C(C(=O)c1ccccc1)=C1/SC(C(=O)c2ccccc2)=NN1c1ccccc1`, the Activity with Biomphalaria alexandrina [1] is 2; in the experiment on Biomphalaria alexandrina [2], 2; in the experiment with Biomphalaria alexandrina [3], 4; in the experiment on Biomphalaria alexandrina [4] it was 6; in the experiment with Biomphalaria alexandrina [5] it was 9; in the experiment with Biomphalaria alexandrina [6], 10. For the same compound, the Activity in the experiment with Biomphalaria alexandrina [7] stood at 10. The LC90 in the experiment on Biomphalaria alexandrina [8] was found to be 10 ppm. In the experiment on Biomphalaria alexandrina [8], this compound registered an LC50 of 8 µg/mL (≈ 18.8 µM).

Take `CC(=O)c1sc(Nc2ccccc2)c(C(=O)c2ccccc2)c1C`: the Activity turned out to be 1 in the experiment with Biomphalaria alexandrina [1]; 3 in the experiment with Biomphalaria alexandrina [2]; 5 with Biomphalaria alexandrina [3]; 8 with Biomphalaria alexandrina [4]; 8 in the experiment on Biomphalaria alexandrina [5]; 10 in the experiment on Biomphalaria alexandrina [6]. The Activity in the experiment on Biomphalaria alexandrina [7] came to 10. In addition, the LC90 with Biomphalaria alexandrina [8] is listed as 22 ppm. The compound further came in with a 50% lethal concentration (LC50) with Biomphalaria alexandrina [8] of 16 µg/mL (≈ 47.7 µM).

`Cc1c(C(=O)c2ccccc2)sc(Nc2ccccc2)c1C(=O)c1ccccc1`: the Activity with Biomphalaria alexandrina [1] is reported as 1; in the experiment with Biomphalaria alexandrina [2] it was 4; in the experiment with Biomphalaria alexandrina [3] it was 5; with Biomphalaria alexandrina [4], 6; with Biomphalaria alexandrina [5] it was 9; with Biomphalaria alexandrina [6] it was 10. Besides, in the experiment with Biomphalaria alexandrina [7], the Activity was determined as 10. Besides, the LC90 in the experiment with Biomphalaria alexandrina [8] is 20 ppm. Moreover, in the experiment with Biomphalaria alexandrina [8], the LC50 worked out at 15.6 µg/mL (≈ 39.2 µM).

With `Cc1c(C(=O)O)sc(Nc2ccccc2)c1C(=O)c1ccccc1`, the Activity in the experiment with Biomphalaria alexandrina [1] is recorded as 1; with Biomphalaria alexandrina [2], 2; in the experiment on Biomphalaria alexandrina [3], 3; in the experiment on Biomphalaria alexandrina [4], 5; in the experiment on Biomphalaria alexandrina [5], 6; in the experiment with Biomphalaria alexandrina [6], 8. In the experiment with Biomphalaria alexandrina [7], the Activity came to 10. Moreover, the LC90 in the experiment with Biomphalaria alexandrina [8] is listed as 23 ppm. In addition, the median lethal concentration (LC50) with Biomphalaria alexandrina [8] turned out to be 19 µg/mL (≈ 56.3 µM).
